Active and inactive are the calls of the source. The rule behind the calls is not given here.
Legend:
[1] = Antimigratory activity in patient-derived RN1 cells assessed as velocity of migration at 5 uM measured up to 20 hrs by wound scratch assay (reference value: 937 to 1174 micrometer/hr); type: functional, Homo sapiens
Summary of the method: (§1)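 Wound-healing migration assay: cell movement across the wound is measured as velocity (µm/h). Compounds were tested at 0, 1.0, 5.0 and 10.0 µM. Values are mean ± SEM of 3 independent experiments.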

U-251 [2] = assay: Antiinvasive activity in human U251 cells assessed as velocity of invasion at 1 uM measured up to 20 hrs by matrigel assay (reference value: 1151 to 1710 micrometer/hr); type: functional
A 172 [3] = assay: Antimigratory activity in human A172 cells assessed as velocity of migration at 5 uM measured up to 20 hrs by wound scratch assay (reference value: 2650 to 3123 micrometer/hr); type: functional; summary of the method: as §1
A 172 [4] = assay: Antiinvasive activity in human A172 cells assessed as velocity of invasion at 1 uM measured up to 20 hrs by matrigel assay (reference value: 2659 to 3047 micrometer/hr); type: functional
U-251 [5] = assay: Antiinvasive activity in human U251 cells assessed as velocity of invasion at 10 uM measured up to 20 hrs by matrigel assay (reference value: 1151 to 1710 micrometer/hr); type: functional
[6] = Cytotoxicity against patient-derived WK1 cells assessed as reduction in cell viability after 5 days by Alamar blue assay; type: functional, cell-based; conditions: Homo sapiens, WK1, 120 h
Summary of the method: (§2)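 The patient-derived glioblastoma lines were grown as stem cells under defined conditions to keep the phenotype and genotype of the resected tumours. Viability after treatment was read with Alamar blue.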

Homo sapiens = organism: Homo sapiens; assay: Inhibition of tubulin (unknown origin) polymerization
A 172 [7] = assay: Cytotoxicity against human A172 cells assessed as reduction in cell viability after 3 days by Alamar blue assay; type: functional, cell-based; conditions: A 172, 72 h
A 172 [8] = assay: Antimigratory activity in human A172 cells assessed as velocity of migration at 10 uM measured up to 20 hrs by wound scratch assay (reference value: 2650 to 3123 micrometer/hr); type: functional; summary of the method: as §1
U-251 [9] = assay: Antiinvasive activity in human U251 cells assessed as velocity of invasion at 5 uM measured up to 20 hrs by matrigel assay (reference value: 1151 to 1710 micrometer/hr); type: functional
U-251 [10] = assay: Cytotoxicity against human U251 cells assessed as reduction in cell viability after 3 days by Alamar blue assay; type: functional, cell-based; conditions: U-251, 72 h
A 172 [11] = assay: Antimigratory activity in human A172 cells assessed as velocity of migration at 1 uM measured up to 20 hrs by wound scratch assay (reference value: 2650 to 3123 micrometer/hr); type: functional; summary of the method: as §1
[12] = molecular target: Dual specificity tyrosine-phosphorylation-regulated kinase 1A (Homo sapiens, UniProt Q13627); assay: Inhibition of DYRK1A (unknown origin) using woodtide as substrate after 10 mins in presence of [gamma-33P]ATP by microbeta scintillation counting
[13] = Cytotoxicity against patient-derived SJH1 cells assessed as reduction in cell viability after 3 days by Alamar blue assay; type: functional, cell-based; conditions: Homo sapiens, SJH1, 72 h; summary of the method: as §2
A 172 [14] = assay: Antiinvasive activity in human A172 cells assessed as velocity of invasion at 5 uM measured up to 20 hrs by matrigel assay (reference value: 2659 to 3047 micrometer/hr); type: functional
[15] = molecular target: Dual specificity tyrosine-phosphorylation-regulated kinase 1B (Homo sapiens, UniProt Q9Y463); assay: Inhibition of DYRK1B (unknown origin) using woodtide as substrate after 40 mins in presence of [gamma-33P]ATP by microbeta scintillation counting
U-251 [16] = assay: Antimigratory activity in human U251 cells assessed as velocity of migration at 1 uM measured up to 20 hrs by wound scratch assay (reference value: 2159 to 2653 micrometer/hr); type: functional; summary of the method: as §1
[17] = Antimigratory activity in patient-derived RN1 cells assessed as velocity of migration at 10 uM measured up to 20 hrs by wound scratch assay (reference value: 937 to 1174 micrometer/hr); type: functional, Homo sapiens; summary of the method: as §1
[18] = (§3) Anticlonogenic activity against patient-derived RN1 cells after 10 to 12 days by toluidine blue staining based assay; type: functional, cell-based, Homo sapiens
Summary of the method: (§4)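 Cells were exposed to compound for 10 days, then colonies were fixed, stained with Toluidine Blue and counted. […] Values are mean ± SEM of 3 independent experiments, each in duplicate, with one-way ANOVA and Dunnett's test against vehicle.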

RN1 = assay: as §3; type: functional, cell-based; conditions: Homo sapiens; summary of the method: as §4
[19] = Antimigratory activity in patient-derived RN1 cells assessed as velocity of migration at 1 uM measured up to 20 hrs by wound scratch assay (reference value: 937 to 1174 micrometer/hr); type: functional, Homo sapiens; summary of the method: as §1
[20] = molecular target: Dual specificity protein kinase CLK1 (Homo sapiens, UniProt P49759); assay: Inhibition of CLK1 (unknown origin) using KKGRSRSRSRSRSR as substrate after 40 mins in presence of [gamma-33P]ATP by microbeta scintillation counting
Summary of the method: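 CLK1 was assayed with RS peptide substrate at 100 µM ATP.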

[21] = Cytotoxicity against patient-derived JK2 cells assessed as reduction in cell viability after 3 days by Alamar blue assay; type: functional, cell-based; conditions: Homo sapiens, JK2, 72 h; summary of the method: as §2
[22] = molecular target: T1, Dual specificity tyrosine-phosphorylation-regulated kinase 2 (Homo sapiens, UniProt Q92630); assay: Inhibition of DYRK2 (unknown origin) using woodtide as substrate after 40 mins in presence of [gamma-33P]ATP by microbeta scintillation counting
T1 sequence (Q92630 whole entry): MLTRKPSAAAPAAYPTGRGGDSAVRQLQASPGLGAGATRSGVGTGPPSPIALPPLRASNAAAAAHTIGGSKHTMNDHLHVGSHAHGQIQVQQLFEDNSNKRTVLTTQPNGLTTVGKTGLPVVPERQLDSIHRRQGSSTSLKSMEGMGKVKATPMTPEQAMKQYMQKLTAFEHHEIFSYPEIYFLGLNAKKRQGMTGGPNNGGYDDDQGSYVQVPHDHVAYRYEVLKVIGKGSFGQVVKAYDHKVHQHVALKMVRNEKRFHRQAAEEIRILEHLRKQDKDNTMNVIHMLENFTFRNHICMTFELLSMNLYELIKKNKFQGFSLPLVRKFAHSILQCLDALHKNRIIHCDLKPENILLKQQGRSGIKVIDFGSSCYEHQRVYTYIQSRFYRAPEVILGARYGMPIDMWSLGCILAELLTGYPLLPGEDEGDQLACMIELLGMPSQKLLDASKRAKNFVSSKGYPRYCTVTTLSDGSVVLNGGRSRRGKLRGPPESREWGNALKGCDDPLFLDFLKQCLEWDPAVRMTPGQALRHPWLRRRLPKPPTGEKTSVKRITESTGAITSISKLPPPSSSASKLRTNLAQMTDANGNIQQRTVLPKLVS

A 172 [23] = assay: Antiinvasive activity in human A172 cells assessed as velocity of invasion at 10 uM measured up to 20 hrs by matrigel assay (reference value: 2659 to 3047 micrometer/hr); type: functional
U-251 [24] = assay: Antimigratory activity in human U251 cells assessed as velocity of migration at 5 uM measured up to 20 hrs by wound scratch assay (reference value: 2159 to 2653 micrometer/hr); type: functional; summary of the method: as §1
[25] = Cytotoxicity against patient-derived RN1 cells assessed as reduction in cell viability after 3 days by Alamar blue assay; type: functional, cell-based; conditions: Homo sapiens, RN1, 72 h; summary of the method: as §2
U-251 [26] = assay: Antimigratory activity in human U251 cells assessed as velocity of migration at 10 uM measured up to 20 hrs by wound scratch assay (reference value: 2159 to 2653 micrometer/hr); type: functional; summary of the method: as §1
[27] = molecular target: T2, Dual specificity tyrosine-phosphorylation-regulated kinase 4 (Homo sapiens, UniProt Q9NR20); assay: Inhibition of full-length recombinant human GST-tagged DYRK4 expressed in baculovirus infected insect cells using DYRKtide as substrate after 5 mins in presence of [gamma-33P]ATP by liquid scintillation counting
T2 sequence (Q9NR20 whole entry): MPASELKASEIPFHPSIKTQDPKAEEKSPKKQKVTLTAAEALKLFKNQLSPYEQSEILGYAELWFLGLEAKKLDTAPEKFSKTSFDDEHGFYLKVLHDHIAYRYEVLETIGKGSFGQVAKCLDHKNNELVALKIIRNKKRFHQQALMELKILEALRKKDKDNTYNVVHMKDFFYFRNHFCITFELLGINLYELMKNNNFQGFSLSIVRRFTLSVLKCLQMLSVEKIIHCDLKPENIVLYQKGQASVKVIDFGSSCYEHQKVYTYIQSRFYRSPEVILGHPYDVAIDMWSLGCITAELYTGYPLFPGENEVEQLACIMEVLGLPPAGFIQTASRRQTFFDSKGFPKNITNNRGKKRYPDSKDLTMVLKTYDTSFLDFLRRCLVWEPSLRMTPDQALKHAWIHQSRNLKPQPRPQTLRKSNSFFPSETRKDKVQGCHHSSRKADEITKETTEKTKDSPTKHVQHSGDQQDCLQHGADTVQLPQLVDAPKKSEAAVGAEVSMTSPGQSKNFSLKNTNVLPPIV

[28] = molecular target: T3, Dual specificity tyrosine-phosphorylation-regulated kinase 3 (Homo sapiens, UniProt O43781); assay: Inhibition of full-length recombinant human GST-tagged DYRK3 expressed in Escherichia coli using woodtide as substrate after 30 mins in presence of [gamma-33P]ATP
T3 sequence (O43781 whole entry): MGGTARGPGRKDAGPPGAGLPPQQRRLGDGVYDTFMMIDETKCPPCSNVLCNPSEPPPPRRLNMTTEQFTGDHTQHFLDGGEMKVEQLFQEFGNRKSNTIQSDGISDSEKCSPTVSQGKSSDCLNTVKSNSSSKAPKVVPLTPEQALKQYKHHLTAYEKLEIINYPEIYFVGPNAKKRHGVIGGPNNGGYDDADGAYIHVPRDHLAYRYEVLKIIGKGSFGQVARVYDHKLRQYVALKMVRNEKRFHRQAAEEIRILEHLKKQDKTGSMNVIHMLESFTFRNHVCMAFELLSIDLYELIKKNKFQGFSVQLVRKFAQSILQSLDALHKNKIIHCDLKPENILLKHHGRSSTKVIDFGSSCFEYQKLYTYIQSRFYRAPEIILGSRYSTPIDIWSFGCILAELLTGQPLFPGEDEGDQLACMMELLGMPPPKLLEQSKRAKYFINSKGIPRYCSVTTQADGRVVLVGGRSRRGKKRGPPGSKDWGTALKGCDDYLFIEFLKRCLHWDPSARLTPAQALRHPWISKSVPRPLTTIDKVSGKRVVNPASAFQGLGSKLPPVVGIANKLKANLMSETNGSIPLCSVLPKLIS

Sequence of Dual specificity tyrosine-phosphorylation-regulated kinase 1B (Q9Y463 whole entry): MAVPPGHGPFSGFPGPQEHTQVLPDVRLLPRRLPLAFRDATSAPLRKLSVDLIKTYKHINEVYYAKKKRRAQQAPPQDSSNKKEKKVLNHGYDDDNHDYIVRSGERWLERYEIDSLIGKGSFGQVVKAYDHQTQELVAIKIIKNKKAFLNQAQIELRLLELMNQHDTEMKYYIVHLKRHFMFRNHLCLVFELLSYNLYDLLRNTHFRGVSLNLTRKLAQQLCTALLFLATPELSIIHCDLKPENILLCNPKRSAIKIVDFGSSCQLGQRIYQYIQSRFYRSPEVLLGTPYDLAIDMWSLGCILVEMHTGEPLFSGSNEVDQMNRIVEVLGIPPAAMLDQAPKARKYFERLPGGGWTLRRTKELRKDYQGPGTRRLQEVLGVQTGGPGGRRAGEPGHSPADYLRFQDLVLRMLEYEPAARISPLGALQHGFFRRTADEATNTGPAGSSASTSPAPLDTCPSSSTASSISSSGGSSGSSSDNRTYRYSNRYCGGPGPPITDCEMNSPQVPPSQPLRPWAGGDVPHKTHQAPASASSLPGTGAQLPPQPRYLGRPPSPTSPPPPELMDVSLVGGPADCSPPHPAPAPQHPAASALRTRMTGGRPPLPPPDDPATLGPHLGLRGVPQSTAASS
Sequence of Dual specificity protein kinase CLK1 (P49759 whole entry): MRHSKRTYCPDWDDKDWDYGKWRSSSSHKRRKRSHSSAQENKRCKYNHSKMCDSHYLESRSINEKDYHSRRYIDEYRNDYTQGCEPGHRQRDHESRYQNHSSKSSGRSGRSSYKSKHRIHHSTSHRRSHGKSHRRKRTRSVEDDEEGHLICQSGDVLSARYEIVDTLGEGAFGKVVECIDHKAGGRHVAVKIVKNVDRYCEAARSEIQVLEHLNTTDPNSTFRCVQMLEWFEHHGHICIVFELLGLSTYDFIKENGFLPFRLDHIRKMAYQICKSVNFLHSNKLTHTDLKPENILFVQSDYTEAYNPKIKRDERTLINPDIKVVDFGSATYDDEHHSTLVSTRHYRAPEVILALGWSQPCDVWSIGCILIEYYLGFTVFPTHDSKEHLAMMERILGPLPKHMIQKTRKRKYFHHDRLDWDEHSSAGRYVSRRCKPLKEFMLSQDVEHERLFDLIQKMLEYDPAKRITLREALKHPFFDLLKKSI

SMILES	Activity [1] [um/hr]	Activity (U-251 [2]) [um/hr]	Activity (A 172 [3]) [um/hr]	Activity (A 172 [4]) [um/hr]	Activity (U-251 [5]) [um/hr]	EC50 [6] [µM]	inhibition (Homo sapiens)	EC50 (A 172 [7]) [µM]	Activity (A 172 [8]) [um/hr]	Activity (U-251 [9]) [um/hr]	EC50 (U-251 [10]) [µM]	Activity (A 172 [11]) [um/hr]	IC50 [12] [µM]	EC50 [13] [µM]	Activity (A 172 [14]) [um/hr]	IC50 [15] [µM]	Activity (U-251 [16]) [um/hr]	Activity [17] [um/hr]	Activity [19] [um/hr]	IC50 [20] [µM]	also measured
CC(=O)Nc1ccc(-c2cnc3[nH]cc(-c4ccc(O)cc4)c3c2)cc1	210	736	2296	2731	-118	0.9	inactive	1.6 to 4.6	651	34	1.6 to 4.6	2891	0.0066	5.1	2027	0.038	1125	196	332	0.035	EC50 [18]: 2.1 µM; Activity (RN1): Dose-dependent effect; EC50 [21]: 8.6 µM; IC50 [22]: 0.536 µM; Activity (A 172 [23]): 1718 um/hr; Activity (U-251 [24]): 173 um/hr; EC50 [25]: 2.1 µM; Activity (U-251 [26]): 111 um/hr
Nc1ccc(-c2c[nH]c3ncc(-c4ccc(O)cc4)cc23)cc1	929	1451	3065	2411	1380	> 50	inactive	> 50	2827	1481	> 50	3123	> 1	> 50	2232	> 1	2331	791	1070	> 1	EC50 [21]: > 50 µM; IC50 [22]: > 1 µM; Activity (A 172 [23]): 2707 um/hr; Activity (U-251 [24]): 2370 um/hr; EC50 [25]: > 50 µM; Activity (U-251 [26]): 2702 um/hr
CC[C@]1(O)C[C@@H]2CN(CCc3c([nH]c4ccccc34)[C@@](C(=O)OC)(c3cc4c(cc3OC)N(C)[C@H]3[C@@](O)(C(=O)OC)[C@H](OC(C)=O)[C@]5(CC)C=CCN6CC[C@]43[C@@H]65)C2)C1	–	–	–	–	–	–	Active	–	–	–	–	–	–	–	–	–	–	–	–	–	–
COc1ccc2c(c1)[nH]c1c(C)nccc12 [HARMINE]	–	–	–	–	–	–	–	–	–	–	–	–	–	–	–	–	–	–	–	–	IC50 [27]: 80 µM; IC50 [28]: 0.41 µM

From ChEMBL document CHEMBL4007420, “Structural Optimization and Pharmacological Evaluation of Inhibitors Targeting Dual-Specificity Tyrosine Phosphorylation-Regulated Kinases (DYRK) and CDC-like kinases (CLK) in Glioblastoma” (J Med Chem, 2017)
